Paper PMC7740640 (Xenobiotica; the fate of foreign compounds in biological …, 2020)
Values joined by “and” are separate entries in the source; they are usually repeats but may differ in a detail not shown here. Equal entries are not always repeated.

How the values were obtained:
Format in all cases: in vitro ADME
CYP3A4 = CYP3A4 (Homo sapiens, UniProt P08684); test: Projected involvement in C152 metabolism in HLM
Procedure, shortened: (§1)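 Calculated values, no new incubations. Each of seven C152-metabolizing P450s has a fractional content in the pooled HLM P450 pool (LC-MS/MS MRM). That fraction is multiplied by its Supersome Vmax (saturation) or by its rate at 30 μM C152 from Hill or Michaelis–Menten parameters. Expected participation (% TNR) is each normalized rate divided by the sum of all seven.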

CYP2D6 = CYP2D6 (Homo sapiens, UniProt P10635); test: C152 metabolism by Supersomes containing CYP2D6; settings: recombinant CYP2D6 Supersomes
Sequence of CYP2D6 (P10635 whole entry): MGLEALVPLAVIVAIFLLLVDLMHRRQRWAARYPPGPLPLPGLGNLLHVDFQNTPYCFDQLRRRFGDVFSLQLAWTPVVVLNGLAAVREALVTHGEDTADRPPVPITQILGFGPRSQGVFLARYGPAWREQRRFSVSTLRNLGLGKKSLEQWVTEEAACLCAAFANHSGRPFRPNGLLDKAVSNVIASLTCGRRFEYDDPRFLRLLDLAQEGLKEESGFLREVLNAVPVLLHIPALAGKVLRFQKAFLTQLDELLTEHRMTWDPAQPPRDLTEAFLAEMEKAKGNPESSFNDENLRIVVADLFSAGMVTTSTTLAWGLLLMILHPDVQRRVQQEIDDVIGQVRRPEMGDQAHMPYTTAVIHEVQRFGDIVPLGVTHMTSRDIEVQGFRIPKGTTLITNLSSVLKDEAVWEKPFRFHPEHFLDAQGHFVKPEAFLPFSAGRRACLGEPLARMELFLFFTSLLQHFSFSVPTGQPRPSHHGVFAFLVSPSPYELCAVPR

CYP2C9 = CYP2C9 (Homo sapiens, UniProt P11712); test: Projected involvement in C152 metabolism in HLM
Sequence of CYP2C9 (P11712 whole entry): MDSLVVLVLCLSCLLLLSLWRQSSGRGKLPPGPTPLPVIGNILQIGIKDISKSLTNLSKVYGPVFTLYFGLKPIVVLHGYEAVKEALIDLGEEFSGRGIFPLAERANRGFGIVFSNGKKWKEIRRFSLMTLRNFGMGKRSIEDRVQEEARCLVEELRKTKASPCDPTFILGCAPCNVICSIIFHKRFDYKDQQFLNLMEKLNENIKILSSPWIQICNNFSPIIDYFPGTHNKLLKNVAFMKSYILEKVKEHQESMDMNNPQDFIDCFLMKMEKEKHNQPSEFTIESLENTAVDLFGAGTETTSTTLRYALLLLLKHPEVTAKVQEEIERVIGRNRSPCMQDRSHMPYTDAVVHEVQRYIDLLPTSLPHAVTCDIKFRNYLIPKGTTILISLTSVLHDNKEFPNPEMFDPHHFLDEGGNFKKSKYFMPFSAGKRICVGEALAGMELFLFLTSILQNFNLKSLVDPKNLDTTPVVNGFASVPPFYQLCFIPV
Procedure, shortened: as §1

[1] = test system: human liver microsomes (HLM); test: C152 metabolism
Procedure, shortened: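 Pooled 50-donor mixed-gender human liver microsomes. Continuous single-wavelength fluorimetry at 500 nm in 0.1 M Na-HEPES pH 7.4 with 60 mM KCl, stirred at 30 °C. C152 0.1–30 μM from acetone stock; 200 μM NADPH starts it. Linear slope over 3–5 min, scaled by the C151–C152 fluorescence difference. Normalized to CPR, measured as NADPH-dependent cytochrome c reduction rate. Michaelis–Menten or Hill fit, 2–6 runs.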

CYP2B6 [2] = target: T1, CYP2B6 (Homo sapiens, UniProt P20813); test: C152 metabolism; settings: for Specific rate: CYP2B6
T1 sequence (P20813 1-491): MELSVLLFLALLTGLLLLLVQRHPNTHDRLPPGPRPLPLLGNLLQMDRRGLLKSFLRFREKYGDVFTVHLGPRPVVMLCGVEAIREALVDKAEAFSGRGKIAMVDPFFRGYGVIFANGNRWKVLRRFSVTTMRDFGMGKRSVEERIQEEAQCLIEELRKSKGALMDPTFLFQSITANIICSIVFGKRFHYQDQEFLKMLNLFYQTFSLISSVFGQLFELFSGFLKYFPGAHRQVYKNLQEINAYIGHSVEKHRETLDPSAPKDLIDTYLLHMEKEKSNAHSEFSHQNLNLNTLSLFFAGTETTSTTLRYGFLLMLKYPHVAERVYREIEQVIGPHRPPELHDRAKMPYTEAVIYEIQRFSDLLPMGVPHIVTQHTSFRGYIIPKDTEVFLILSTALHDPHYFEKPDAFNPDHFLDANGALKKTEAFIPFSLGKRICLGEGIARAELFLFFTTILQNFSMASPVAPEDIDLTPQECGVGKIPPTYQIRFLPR
Procedure, shortened: (§2)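 Human P450s in Supersomes that co-express human CPR and cytochrome b5. Reaction in 0.1 M Na-HEPES pH 7.4 with 60 mM KCl, stirred at 30 °C. C152 0.1–30 μM added from acetone stock; 200 μM NADPH starts it. Fluorescence rise read at 500 nm (isosbestic, mono-demethylation step). Rate is the linear slope over 3–5 min, scaled by the C151–C152 fluorescence difference. Michaelis–Menten or Hill fit, Vmax per P450, 2–6 runs; rate at 30 μM computed from fit.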

CYP1A2 [3] = target: T2, CYP1A2 (Homo sapiens, UniProt P05177); test: Formation of C151 from C152; settings: SS(1A2)
T2 sequence (P05177 2-516 limits assumed): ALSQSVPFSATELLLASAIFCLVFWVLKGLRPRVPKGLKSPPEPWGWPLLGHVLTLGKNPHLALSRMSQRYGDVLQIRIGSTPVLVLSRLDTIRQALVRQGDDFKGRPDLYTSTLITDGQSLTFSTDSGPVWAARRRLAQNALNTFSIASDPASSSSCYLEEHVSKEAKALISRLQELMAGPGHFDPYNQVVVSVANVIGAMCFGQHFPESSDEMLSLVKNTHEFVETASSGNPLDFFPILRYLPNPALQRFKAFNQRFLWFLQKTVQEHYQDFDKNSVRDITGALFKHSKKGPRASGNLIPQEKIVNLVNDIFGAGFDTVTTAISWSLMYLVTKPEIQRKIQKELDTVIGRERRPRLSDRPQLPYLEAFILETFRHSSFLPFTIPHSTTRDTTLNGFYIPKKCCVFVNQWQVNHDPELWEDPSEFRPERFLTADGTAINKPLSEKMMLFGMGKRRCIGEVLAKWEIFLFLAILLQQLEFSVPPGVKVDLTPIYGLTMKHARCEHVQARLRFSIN
Procedure, shortened: (§3)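 Probes hold 5–20 pmol P450 in 0.1 M Na-HEPES pH 7.4 with 60 mM KCl. C152 added from 0.5 or 4 mM acetone stock; reaction started with 500 μM NADPH (final), run 5 min at 30 °C with shaking. Quenched with isopropanol containing phenacetin internal standard, then centrifuged. C151 quantified by reverse-phase LC with ESI-positive MRM MS/MS (m/z 230.16→157.2). Michaelis–Menten or Hill fit; normalized per P450 (Supersomes) or CPR (HLM).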

CYP1A2 [4] = target: T2, CYP1A2; test: C152 metabolism
CYP3A5 = CYP3A5 (Homo sapiens, UniProt P20815); test: C152 metabolism; settings: for Specific rate: CYP3A5
Sequence of CYP3A5 (P20815 whole entry): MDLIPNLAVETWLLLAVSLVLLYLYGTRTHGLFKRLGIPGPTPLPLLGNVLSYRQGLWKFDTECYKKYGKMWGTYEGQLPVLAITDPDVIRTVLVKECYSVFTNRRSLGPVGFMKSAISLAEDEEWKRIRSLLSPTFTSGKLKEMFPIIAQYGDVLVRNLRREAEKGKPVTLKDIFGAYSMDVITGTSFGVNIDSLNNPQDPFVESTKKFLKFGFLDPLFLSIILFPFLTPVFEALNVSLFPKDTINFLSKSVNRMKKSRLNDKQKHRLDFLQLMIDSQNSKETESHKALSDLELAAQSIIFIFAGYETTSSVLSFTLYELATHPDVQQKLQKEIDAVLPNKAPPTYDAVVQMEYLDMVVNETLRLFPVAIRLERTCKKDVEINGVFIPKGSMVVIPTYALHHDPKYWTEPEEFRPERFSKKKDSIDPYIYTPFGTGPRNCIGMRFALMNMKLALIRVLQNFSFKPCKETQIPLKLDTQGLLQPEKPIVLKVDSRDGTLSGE
Procedure, shortened: as §2

[5] = test system: human liver microsomes (HLM); test: Formation of C151 from C152
Procedure, shortened: as §3

CYP2B6 [6] = target: T1, CYP2B6; test: Formation of C151 from C152; settings: SS(2B6)
Procedure, shortened: as §3

CYP2A6 = CYP2A6 (Homo sapiens, UniProt P11509); test: C152 metabolism by Supersomes containing CYP2A6; settings: recombinant CYP2A6 Supersomes
Sequence of CYP2A6 (P11509 whole entry): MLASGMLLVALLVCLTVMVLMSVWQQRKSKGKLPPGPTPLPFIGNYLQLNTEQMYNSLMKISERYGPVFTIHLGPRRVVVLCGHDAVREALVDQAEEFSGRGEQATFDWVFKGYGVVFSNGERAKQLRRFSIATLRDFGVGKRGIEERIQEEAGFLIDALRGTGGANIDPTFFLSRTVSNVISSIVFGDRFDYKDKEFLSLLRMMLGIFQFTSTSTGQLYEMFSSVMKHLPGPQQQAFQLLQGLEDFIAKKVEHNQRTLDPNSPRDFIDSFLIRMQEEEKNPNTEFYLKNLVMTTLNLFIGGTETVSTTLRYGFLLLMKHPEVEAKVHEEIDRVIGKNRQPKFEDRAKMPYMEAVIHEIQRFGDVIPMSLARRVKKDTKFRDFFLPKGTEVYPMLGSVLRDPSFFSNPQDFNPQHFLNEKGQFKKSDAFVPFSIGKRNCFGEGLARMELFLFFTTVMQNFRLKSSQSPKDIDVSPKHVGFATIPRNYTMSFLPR

[7] = at saturation of all P450 species
[8] = at 30 μM C152, calculated from fit parameters
[9] = at saturation (Vmax in Supersomes)
[10] = C151 formed over total C152 metabolized
[11] = mol C151 formed per mol P450 per min
[12] = read-out: KM or S50 (Formation of C151, LC-MS), Michaelis-Menten fit

Sequence of CYP3A4 (P08684 2-503 limits assumed): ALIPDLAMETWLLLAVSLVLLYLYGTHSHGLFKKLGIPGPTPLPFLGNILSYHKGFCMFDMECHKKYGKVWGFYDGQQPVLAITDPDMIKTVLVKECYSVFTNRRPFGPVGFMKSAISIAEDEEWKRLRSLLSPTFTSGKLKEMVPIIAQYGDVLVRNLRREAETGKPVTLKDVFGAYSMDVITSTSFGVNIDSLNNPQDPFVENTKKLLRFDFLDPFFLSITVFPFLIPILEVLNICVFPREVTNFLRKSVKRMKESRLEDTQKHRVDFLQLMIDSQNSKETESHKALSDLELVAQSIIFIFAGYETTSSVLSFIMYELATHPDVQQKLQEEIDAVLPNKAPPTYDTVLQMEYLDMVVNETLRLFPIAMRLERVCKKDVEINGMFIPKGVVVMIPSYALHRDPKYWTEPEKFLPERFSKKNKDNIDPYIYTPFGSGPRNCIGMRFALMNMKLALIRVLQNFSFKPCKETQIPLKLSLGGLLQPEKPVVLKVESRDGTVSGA

CN(C)c1ccc2c(C(F)(F)F)cc(=O)oc2c1 [C152, 7-Dimethylamino-4-trifluromethylcoumarin]
Normalized rate (CYP3A4; at 30 μM C152): 10.3 min⁻¹
Expected participation (CYP3A4; at 30 μM C152, % TNR): 84% and 84.75%
Normalized rate (CYP3A4; [7]): 10.8 min⁻¹
activity with C152 (CYP2D6): no detectable activity
Normalized rate (CYP2C9; at 30 μM C152): 0.496 min⁻¹
Expected participation (CYP2C9; at 30 μM C152, % TNR): 4% and 4.08%
Normalized rate (CYP2C9; [7]): 0.981 min⁻¹
N, Hill coefficient (C152 metabolism, fluorimetric assay) [1]: 1.8±0.3
Vmax (C152 metabolism, fluorimetric assay) ([1]; normalized per concentration of CPR): 58 ± 24 min⁻¹
Km ([1]; read-out: KM or S50 (C152 metabolism, fluorimetric assay), Hill fit (S50), 30 °C, pH 7.4): 4.5 ± 1.5 µM
Fraction of C151 formed, Fluorimetry ([1]; scanning fluorimetry with PCA): 5.7±2.0%
Specific rate (CYP2B6 [2]; [8]): 46.6 min⁻¹
Specific rate (CYP2B6 [2]; [9]): 49.3 min⁻¹
Vmax (C152 metabolism, fluorimetric assay) (CYP2B6 [2]; SS(2B6), mol C152 per mol P450 per min): 49 ± 11 min⁻¹
Fraction of C151 formed, Fluorimetry (CYP2B6 [2]; SS(2B6), scanning fluorimetry with PCA): 7.3±3.4%
Km (CYP2B6 [2]; read-out: KM or S50 (C152 metabolism, fluorimetric assay), SS(2B6), Michaelis-Menten fit, 30 °C, pH 7.4): 1.8 ± 0.2 µM
Fraction of C151 formed, LC-MS (CYP1A2 [3]; [10]): 20% and 20±2%
Vmax (Formation of C151, LC-MS) (CYP1A2 [3]; [11]): 0.98 ± 0.12 min⁻¹
Km (CYP1A2 [3]; [12]): 1.7 ± 0.6 µM
Specific rate (CYP1A2 [4]; CYP1A2, at 30 μM C152, calculated from fit parameters): 4.5 min⁻¹
Specific rate (CYP1A2 [4]; CYP1A2, at saturation (Vmax in Supersomes)): 5.0 min⁻¹
C151 formed (both methods: LC-MS/MS and scanning fluorimetry) (CYP1A2 [4]; CYP1A2, fraction in total rate of C152 metabolism): 20–25%
Vmax (C152 metabolism, fluorimetric assay) (CYP1A2 [4]; SS(1A2), mol C152 per mol P450 per min): 5.0 ± 1.1 min⁻¹
Fraction of C151 formed, Fluorimetry (CYP1A2 [4]; SS(1A2), scanning fluorimetry with PCA): 26±7%
Km (CYP1A2 [4]; read-out: KM or S50 (C152 metabolism, fluorimetric assay), SS(1A2), Michaelis-Menten fit, 30 °C, pH 7.4): 2.9 ± 1.7 µM
Specific rate (CYP3A5; [8]): 9.5 min⁻¹
Specific rate (CYP3A5; [9]): 15.3 min⁻¹
Vmax (C152 metabolism, fluorimetric assay) (CYP3A5; SS(3A5), mol C152 per mol P450 per min): 15 ± 4 min⁻¹
Km (CYP3A5; read-out: KM or S50 (C152 metabolism, fluorimetric assay), SS(3A5), Michaelis-Menten fit, 30 °C, pH 7.4): 19 ± 9 µM
Vmax (Formation of C151, LC-MS) ([5]; mol C151 formed, normalized per CPR): 1.3 ± 0.2 min⁻¹
Km [5, 12]: 3 ± 0.5 µM
Fraction of C151 formed, LC-MS (CYP2B6 [6]; [10]): 4% and 4.0±0.8%
Vmax (Formation of C151, LC-MS) (CYP2B6 [6]; [11]): 1.8 ± 0.4 min⁻¹
Km (CYP2B6 [6]; [12]): 1 ± 0.4 µM
activity with C152 (CYP2A6): no detectable activity
